ChEMBL document CHEMBL4808225, “Discovery and Characterization of Selective and Ligand-Efficient DYRK Inhibitors” (J Med Chem, 2021)
Converted amounts (≈) assume the structure as drawn.

Tests used:
[1] = Metabolic stability in rat liver microsomes; format: ADME, Microsome; conditions: read-out: Stabilty
[2] = biological target: Dual specificity tyrosine-phosphorylation-regulated kinase 1A (Homo sapiens, UniProt Q13627); test: Displacement of Kinase tracer 236 from biotinylated DYRK1A (unknown origin) expressed in Escherichia coli BL21 (DE3) incubated for 1.5 hrs by TR-FRET assay
[3] = biological target: Glycogen synthase kinase-3 beta (Homo sapiens) (UniProt P49841); test: Inhibition of wild-type human full length GSK3B (M1 to T433 residues) expressed in mammalian expression system assessed as remaining activity at 1 uM by Kinomescan method relative to control
Summary of the method: (§1)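 KINOMEscan competition binding panel run with inhibitor at 1 μM; read-out is remaining kinase activity (percent of control).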

[4] = biological target: Dual specificity protein kinase CLK2 (Homo sapiens) (UniProt P49760); test: Inhibition of wild-type human partial length CLK2 (D144 to R498 residues) expressed in bacterial expression system assessed as remaining activity at 1 uM by Kinomescan method relative to control; summary of the method: as §1
[5] = biological target: Cyclin-dependent kinase 2 (Homo sapiens) (UniProt P24941); test: Inhibition of wild-type human full length CDK2 (M1 to L298 residues) expressed in bacterial expression system assessed as remaining activity at 1 uM by Kinomescan method relative to control; summary of the method: as §1
[6] = biological target: Dual specificity protein kinase CLK3 (Homo sapiens) (UniProt P49761); test: Inhibition of wild-type human full length CLK3 (M1 to R490 residues) expressed in bacterial expression system assessed as remaining activity at 1 uM by Kinomescan method relative to control; summary of the method: as §1
[7] = biological target: Dual specificity protein kinase CLK1 (Homo sapiens, UniProt P49759); test: Inhibition of wild-type human full length CLK1 (M1 to I484 residues) expressed in bacterial expression system assessed as remaining activity at 1 uM by Kinomescan method relative to control; summary of the method: as §1
[8] = biological target: T1, Dual specificity tyrosine-phosphorylation-regulated kinase 2 (Homo sapiens) (UniProt Q92630); test: Inhibition of wild-type human full length DYRK2 (M1 to S528 residues) expressed in mammalian expression system assessed as remaining activity at 1 uM by Kinomescan method relative to control; summary of the method: as §1
T1 sequence (whole entry): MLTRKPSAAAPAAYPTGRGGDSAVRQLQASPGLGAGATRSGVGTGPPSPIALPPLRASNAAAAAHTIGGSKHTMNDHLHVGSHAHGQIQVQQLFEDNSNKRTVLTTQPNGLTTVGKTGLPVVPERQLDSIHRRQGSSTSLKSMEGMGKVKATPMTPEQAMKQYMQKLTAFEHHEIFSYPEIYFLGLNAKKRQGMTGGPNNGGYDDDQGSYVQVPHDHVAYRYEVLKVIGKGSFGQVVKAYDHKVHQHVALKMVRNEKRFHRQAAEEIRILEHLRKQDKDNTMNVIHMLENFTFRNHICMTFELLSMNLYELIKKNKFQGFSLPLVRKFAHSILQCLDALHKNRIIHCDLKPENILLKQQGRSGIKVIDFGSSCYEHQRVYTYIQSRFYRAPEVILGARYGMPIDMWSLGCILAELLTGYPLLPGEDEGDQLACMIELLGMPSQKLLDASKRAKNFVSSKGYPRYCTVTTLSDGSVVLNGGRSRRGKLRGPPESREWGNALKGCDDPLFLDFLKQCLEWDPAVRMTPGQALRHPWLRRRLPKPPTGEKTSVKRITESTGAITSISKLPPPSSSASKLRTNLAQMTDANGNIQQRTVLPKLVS

[9] = Metabolic stability in human liver microsomes; format: ADME, Microsome; conditions: read-out: Stabilty
[10] = biological target: Dual specificity tyrosine-phosphorylation-regulated kinase 1B (Homo sapiens) (UniProt Q9Y463); test: Inhibition of wild-type human full length DYRK1B (M1 to S629 residues) expressed in bacterial expression system assessed as remaining activity at 1 uM by Kinomescan method relative to control; summary of the method: as §1
[11] = Thermodynamic solubility of the compound at pH 6.8; format: physicochemical; conditions: buffer, read-out: Therm_solubility
Summary of the method: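 Thermodynamic solubility measured at pH 6.8 in a single experiment, reported in […].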

Chain of Glycogen synthase kinase-3 beta (Homo sapiens) (P49841 whole entry, looked up, the tested form may be a part): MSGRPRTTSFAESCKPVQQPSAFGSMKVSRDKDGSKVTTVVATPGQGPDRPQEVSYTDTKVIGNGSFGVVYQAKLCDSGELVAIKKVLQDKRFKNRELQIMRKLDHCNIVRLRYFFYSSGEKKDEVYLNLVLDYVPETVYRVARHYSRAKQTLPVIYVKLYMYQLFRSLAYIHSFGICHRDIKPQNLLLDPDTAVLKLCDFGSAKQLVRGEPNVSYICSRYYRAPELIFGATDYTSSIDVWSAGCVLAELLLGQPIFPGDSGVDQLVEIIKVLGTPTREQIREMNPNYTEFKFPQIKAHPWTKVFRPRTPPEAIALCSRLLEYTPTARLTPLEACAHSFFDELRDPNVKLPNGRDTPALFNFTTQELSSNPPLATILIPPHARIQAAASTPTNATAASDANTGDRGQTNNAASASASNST
Chain of Dual specificity protein kinase CLK2 (Homo sapiens) (P49760 whole entry, looked up, the tested form may be a part): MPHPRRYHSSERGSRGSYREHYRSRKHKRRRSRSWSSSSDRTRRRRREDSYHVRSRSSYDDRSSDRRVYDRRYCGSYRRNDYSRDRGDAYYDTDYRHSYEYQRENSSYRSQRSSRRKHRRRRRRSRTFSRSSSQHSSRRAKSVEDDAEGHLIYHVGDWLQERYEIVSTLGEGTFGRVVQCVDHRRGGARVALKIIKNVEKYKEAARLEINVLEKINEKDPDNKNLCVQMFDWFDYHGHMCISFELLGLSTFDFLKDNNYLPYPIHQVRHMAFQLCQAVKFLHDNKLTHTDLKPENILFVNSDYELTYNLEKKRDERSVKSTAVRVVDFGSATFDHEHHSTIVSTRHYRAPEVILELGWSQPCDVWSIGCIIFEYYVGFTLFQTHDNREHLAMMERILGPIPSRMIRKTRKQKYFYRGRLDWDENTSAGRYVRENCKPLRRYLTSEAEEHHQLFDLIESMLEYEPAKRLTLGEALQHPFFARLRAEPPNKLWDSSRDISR
Chain of Dual specificity protein kinase CLK3 (Homo sapiens) (P49761 whole entry, looked up, the tested form may be a part): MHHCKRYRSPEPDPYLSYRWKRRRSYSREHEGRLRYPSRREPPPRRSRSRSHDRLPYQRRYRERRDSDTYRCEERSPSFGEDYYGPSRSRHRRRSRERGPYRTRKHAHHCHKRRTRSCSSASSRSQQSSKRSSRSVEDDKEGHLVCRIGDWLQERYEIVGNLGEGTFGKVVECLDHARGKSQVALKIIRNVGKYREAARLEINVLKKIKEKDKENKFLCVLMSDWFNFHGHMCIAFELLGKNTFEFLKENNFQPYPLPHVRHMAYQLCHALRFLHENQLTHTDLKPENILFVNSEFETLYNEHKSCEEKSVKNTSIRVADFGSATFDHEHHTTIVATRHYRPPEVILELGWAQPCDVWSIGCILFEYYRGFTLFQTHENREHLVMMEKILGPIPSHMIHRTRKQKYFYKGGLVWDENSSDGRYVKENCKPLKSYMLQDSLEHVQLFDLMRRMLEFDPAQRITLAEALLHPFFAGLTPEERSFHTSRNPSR
Chain of Dual specificity tyrosine-phosphorylation-regulated kinase 1B (Homo sapiens) (Q9Y463 whole entry, looked up, the tested form may be a part): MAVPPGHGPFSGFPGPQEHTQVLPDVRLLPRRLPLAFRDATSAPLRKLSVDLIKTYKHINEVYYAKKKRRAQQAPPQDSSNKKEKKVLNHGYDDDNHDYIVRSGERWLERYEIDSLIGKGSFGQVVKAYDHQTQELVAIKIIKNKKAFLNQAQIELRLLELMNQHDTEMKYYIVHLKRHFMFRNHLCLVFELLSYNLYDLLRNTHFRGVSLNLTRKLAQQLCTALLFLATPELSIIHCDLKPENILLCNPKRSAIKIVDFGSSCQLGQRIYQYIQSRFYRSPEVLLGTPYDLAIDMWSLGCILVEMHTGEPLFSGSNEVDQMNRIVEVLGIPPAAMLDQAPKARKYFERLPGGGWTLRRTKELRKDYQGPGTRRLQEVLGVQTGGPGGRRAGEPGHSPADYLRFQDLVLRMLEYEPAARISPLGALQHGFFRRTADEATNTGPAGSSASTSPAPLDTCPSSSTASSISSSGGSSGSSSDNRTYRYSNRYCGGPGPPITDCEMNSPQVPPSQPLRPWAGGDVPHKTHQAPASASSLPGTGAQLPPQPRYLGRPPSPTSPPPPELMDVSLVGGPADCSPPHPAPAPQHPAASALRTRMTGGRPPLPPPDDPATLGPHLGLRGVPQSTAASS
Chain of Dual specificity protein kinase CLK1 (P49759 whole entry, looked up, the tested form may be a part): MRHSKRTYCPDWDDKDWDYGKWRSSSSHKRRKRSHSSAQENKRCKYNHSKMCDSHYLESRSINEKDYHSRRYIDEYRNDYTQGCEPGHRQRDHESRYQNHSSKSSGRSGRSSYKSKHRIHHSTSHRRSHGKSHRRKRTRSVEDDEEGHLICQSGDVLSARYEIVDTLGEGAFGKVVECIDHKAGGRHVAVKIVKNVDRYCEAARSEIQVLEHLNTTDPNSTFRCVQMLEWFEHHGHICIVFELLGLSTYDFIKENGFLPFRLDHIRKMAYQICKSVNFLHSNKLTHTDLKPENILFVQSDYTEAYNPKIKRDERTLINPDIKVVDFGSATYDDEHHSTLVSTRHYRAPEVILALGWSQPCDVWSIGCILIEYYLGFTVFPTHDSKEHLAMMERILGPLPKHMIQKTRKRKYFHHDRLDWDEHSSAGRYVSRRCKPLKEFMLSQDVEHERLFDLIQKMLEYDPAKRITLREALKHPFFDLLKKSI

## Cc1cccc(N(C)c2nccc(-c3cnn4ncccc34)n2)c1
[1]
  microsomal CLint: 784 µL/min/mg
[2]
  IC50: 0.0794 µM

## c1cnn2ncc(-c3ccnc(N4CC5CCCC5C4)n3)c2c1 (stereo not drawn)
[2]
  IC50: 1.23 µM

## c1cnn2ncc(-c3ccnc(N4CCC5(CCOC5)C4)n3)c2c1 (stereo not drawn)
[2]
  IC50: 0.269 µM

## CN(CCC(F)(F)F)c1nccc(-c2cnn3ncccc23)n1
[2]
  IC50: 0.229 µM

## CN(C)c1nc2c(c(-c3cnn4ncccc34)n1)COC2
[2]
  IC50: 7.41 µM

## CN(CCCC(F)(F)F)c1nccc(-c2cnn3ncccc23)n1
[2]
  IC50: 0.1 µM

## c1cnn2ncc(-c3ccnc(N4CC5CC5C4)n3)c2c1 (stereo not drawn)
[2]
  IC50: 0.309 µM

## Cc1cnc(N(C)C)nc1-c1cnn2ncccc12
[2]
  IC50: 2.82 µM

## CC1CCCN1c1nccc(-c2cnn3ncccc23)n1 (stereo not drawn)
[3]
  Activity: 92%
[1]
  microsomal CLint: 929 µL/min/mg
[4]
  Activity: 61%
[2]
  IC50: 0.11 µM
[5]
  Activity: 100%
[6]
  Activity: 100%
[7]
  Activity: 71%
[8]
  Activity: 66%
[9]
  microsomal CLint: 328 µL/min/mg
[10]
  Activity: 81%
[11]
  solubility thermodynamic: 10 µg/mL (≈ 35.7 µM)

## C[C@H]1CCN(c2nccc(-c3cnn4ncccc34)n2)C1
[3]
  Activity: 77%
[1]
  microsomal CLint: 448 µL/min/mg
[4]
  Activity: 16%
[2]
  IC50: 0.115 µM
[5]
  Activity: 100%
[6]
  Activity: 88%
[7]
  Activity: 17%
[8]
  Activity: 15%
[9]
  microsomal CLint: 378 µL/min/mg
[10]
  Activity: 7.2%
[11]
  solubility thermodynamic: 20 µg/mL (≈ 71.3 µM)

## CC(C)N(c1nccc(-c2cnn3ncccc23)n1)C1CC1
[2]
  IC50: 1.2 µM

## CN(C)c1nccc(-c2cnn3ccccc23)n1
[2]
  IC50: 0.891 µM

## CC1CCN(c2nccc(-c3cnn4ncccc34)n2)C1 (stereo not drawn)
[2]
  IC50: 0.204 µM

## CC1(F)CN(c2nccc(-c3cnn4ncccc34)n2)C1
[2]
  IC50: 0.372 µM

## Cc1cc(-c2cnn3ncccc23)nc(N(C)C)n1
[2]
  IC50: 11.7 µM

## COc1ccc2c(-c3ccnc(N(C)C)n3)cnn2n1
[2]
  IC50: 2.63 µM

## CN(C)c1nccc(-c2c[nH]c3cnccc23)n1
[2]
  IC50: 1.02 µM

## CN(C)c1cccc(-c2cnn3ncccc23)n1
[2]
  IC50: 0.912 µM

## CCCN(CCOC)c1nccc(-c2cnn3ncccc23)n1
[2]
  IC50: 0.316 µM

## Cc1ccc2c(-c3ccnc(N(C)C)n3)cnn2n1
[2]
  IC50: 0.871 µM

## CN(C)c1nccc(-c2cnc3cccnn23)n1
[2]
  IC50: 55 µM

## CN(C)c1nccc(-c2cn(C)c3cnccc23)n1
[2]
  IC50: 0.977 µM

## FC1CCN(c2nccc(-c3cnn4ncccc34)n2)C1 (single isomer, unassigned)
[3]
  Activity: 98%
[1]
  microsomal CLint: 130 µL/min/mg
[4]
  Activity: 62%
[2]
  IC50: 0.0661 µM
[5]
  Activity: 95%
[6]
  Activity: 96%
[7]
  Activity: 48%
[8]
  Activity: 39%
[9]
  microsomal CLint: 296 µL/min/mg
[10]
  Activity: 34%
[11]
  solubility thermodynamic: 40 µg/mL (≈ 141 µM)

## COc1ncc(-c2ccnc(N(C)C)n2)s1
[2]
  IC50: 3.98 µM

## CC1CCN(c2nccc(-c3cnn4ncccc34)n2)C1 (single isomer, unassigned) [listing 1 of 2 here]
[1]
  microsomal CLint: 184 µL/min/mg
[2]
  IC50: 0.148 µM
[9]
  microsomal CLint: 389 µL/min/mg
[11]
  solubility thermodynamic: 50 µg/mL (≈ 178 µM)

## CN(C)c1ncc(Br)c(-c2cnn3ncccc23)n1
[2]
  IC50: 1.58 µM

## CN(C)c1nccc(-c2c[nH]c3ncccc23)n1
[1]
  microsomal CLint: 234 µL/min/mg
[2]
  IC50: 0.135 µM
[9]
  microsomal CLint: 154 µL/min/mg

## COCCCN(C)c1nccc(-c2cnn3ncccc23)n1
[2]
  IC50: 0.219 µM

## c1cnn2ncc(-c3ccnc(N4CCC5CNCC54)n3)c2c1 (stereo not drawn)
[2]
  IC50: 1.66 µM

## CN(C)c1nc(Cl)cc(-c2cnn3ncccc23)n1
[2]
  IC50: 1.35 µM

## Cc1ccnn2ncc(-c3ccnc(N(C)C)n3)c12
[2]
  IC50: 0.724 µM

## CN(C)c1cc(-c2cnn3ncccc23)ccn1
[2]
  IC50: 0.676 µM

## CN(C)c1ncc(I)c(-c2cnn3ncccc23)n1
[2]
  IC50: 1.62 µM

## N[C@H]1CCN(c2nccc(-c3cnn4ncccc34)n2)C1
[3]
  Activity: 100%
[1]
  microsomal CLint: 48 µL/min/mg
[4]
  Activity: 72%
[5]
  Activity: 100%
[6]
  Activity: 95%
[7]
  Activity: 36%
[8]
  Activity: 29%
[9]
  microsomal CLint: 199 µL/min/mg
[10]
  Activity: 18%
[11]
  solubility thermodynamic: 1920 µg/mL (≈ 6820 µM)

## CN(C)c1nccc(-c2cn(C)c3ncccc23)n1
[2]
  IC50: 11.7 µM

## Cc1nn2ncccc2c1-c1ccnc(N(C)C)n1
[2]
  IC50: 30.9 µM

## CN(C)c1nccc(-c2cnc3ccccn23)n1
[2]
  IC50: 0.692 µM

## CC1(C)CCN(c2nccc(-c3cnn4ncccc34)n2)C1
[2]
  IC50: 0.427 µM

## F[C@H]1CCN(c2nccc(-c3cnn4ncccc34)n2)C1
[2]
  IC50: 0.186 µM

## COc1cnc(N(C)C)nc1-c1cnn2ncccc12
[2]
  IC50: 1.17 µM

## COc1cc(-c2cnn3ncccc23)nc(N(C)C)n1
[2]
  IC50: > 100 µM

## c1cnn2ncc(-c3ccnc(N4CC5(COC5)C4)n3)c2c1
[2]
  IC50: 0.513 µM

## CN(c1ccccc1)c1nccc(-c2cnn3ncccc23)n1
[1]
  microsomal CLint: 340 µL/min/mg
[9]
  microsomal CLint: 450 µL/min/mg
[11]
  solubility thermodynamic: 50 µg/mL (≈ 165 µM)

## CCCN(c1nccc(-c2cnn3ncccc23)n1)C(C)C
[2]
  IC50: 0.759 µM

## CCn1cc(-c2ccnc(N(C)C)n2)c2cccnc21
[2]
  IC50: 7.76 µM

## CN(C)c1nccc(-c2ccc(=O)n(C)c2)n1
[2]
  IC50: 7.94 µM

## NC1CCN(c2nccc(-c3cnn4ncccc34)n2)C1 (single isomer, unassigned)
[3]
  Activity: 100%
[1]
  microsomal CLint: 66 µL/min/mg
[4]
  Activity: 51%
[5]
  Activity: 86%
[6]
  Activity: 89%
[7]
  Activity: 47%
[8]
  Activity: 28%
[9]
  microsomal CLint: 40 µL/min/mg
[10]
  Activity: 10%
[11]
  solubility thermodynamic: 4370 µg/mL (≈ 15500 µM)

## CC1CCN(c2nccc(-c3cnn4ncccc34)n2)C1 (single isomer, unassigned) [listing 2 of 2 here]
[3]
  Activity: 100%
[4]
  Activity: 15%
[5]
  Activity: 95%
[6]
  Activity: 73%
[7]
  Activity: 16%
[8]
  Activity: 25%
[10]
  Activity: 9.1%

## CN(C)c1ncc(C(F)(F)F)c(-c2cnn3ncccc23)n1
[2]
  IC50: 12.9 µM

## CC(C)c1cc(-c2cnn3ncccc23)nc(N(C)C)n1
[2]
  IC50: 19.1 µM

## CN(C)C1CCN(c2nccc(-c3cnn4ncccc34)n2)C1 (stereo not drawn)
[2]
  IC50: 0.245 µM
